Screens deposited in PubChem BioAssay by several laboratories.
HSF1 inh: HSF1 inhibition | AID 2098 | NIH3T3-HGL HSE-luciferase, MG132-induced, luminescence 8 h; active compounds read low | 0.77% of 300,000 active | activity change, negative = inhibition, % at 7.5 µM (by protocol);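 active means more than half of replicate wells show activity change below -50%, luminescence cut by over half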;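 further: luciferase reports HSF-1 transcriptional activity via heat shock element; 0% = median of DMSO wells and -100% = zero luminescence signal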
AI-2 QS mod: modulators of Vibrio harveyi AI-2 quorum sensing system. Vibrio harveyi JMH597 AI-2 luminescence/OD600 ratio, 9 h; active compounds read low; strain lacks LuxN and CqsS sensors; 0 = neutral-control median. activity change, % at 7.5 µM. 0.4% of 300,000 active; in the data active means activity change below about -75%, passing the limit was not always enough;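 further: luminescence divided by OD600 gain over 9 h not by final OD600 alone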
PHOSPHO1 block: inhibitors of human PHOSPHO1 phosphatase; Q8TCT1; recombinant PHOSPHO1, absorbance phosphatase assay; inhibition, % at 13.3 µM; 1.1% of 290,000 active; in the data active means inhibition above about 60%
Target sequence (Q8TCT1 whole entry, looked up): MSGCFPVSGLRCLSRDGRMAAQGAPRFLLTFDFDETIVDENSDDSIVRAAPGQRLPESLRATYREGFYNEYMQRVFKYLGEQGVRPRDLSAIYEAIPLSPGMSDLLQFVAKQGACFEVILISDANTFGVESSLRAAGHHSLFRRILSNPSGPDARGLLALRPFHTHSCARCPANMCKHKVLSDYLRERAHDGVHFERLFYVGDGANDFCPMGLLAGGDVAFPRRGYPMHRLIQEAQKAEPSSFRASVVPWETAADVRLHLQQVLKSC
HSF1 activator: increases HSF-1 driven luciferase reporter signal | activation, % at 9 µM | NIH3T3-HGL HSF-1 luciferase reporter, MG132, 8 h; 100% = twice DMSO control signal | AID 504408 | 1.7% of 300,000 active;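 active means mean replicate activation of at least 50% with a set share of replicates each reaching 50%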;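 further: 0% = median of the neutral control wells and 100% = twice that signal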
HCV core dimer: blocks dimerization of HCV core protein. 0.33% of 300,000 active. AID 1899. TR-FRET GST/Flag-core106 dimerization, 1536-well. inhibition, % at 5 µM;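 active means inhibition above the mean of all tested compounds plus 3 SD, set per screening campaign, cut at about 45% in these data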
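Assay system: tagged HCV core106 pair (GST and Flag); medium: KF-containing HEPES buffer, pH 7.45, DTT, CHAPS, BSA; also added: Eu donor and XL665 acceptor anti-tag antibodies; dosing: 5 µM single dose; timing: compound-protein-antibody incubation 4 h at 22.5 °C; signal: TR-FRET 671 and 617 nm emission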
ALR H2O2 inh: inhibitors of human sulfhydryl oxidase ALR; purified ALR, DTT oxidation, H2O2 HRP-luminol luminescence; 3.8% of 290,000 active; AID 485317; inhibition, % (test concentration not listed);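 active means mean replicate inhibition above about 79%, with every replicate also reaching it, limit read from the data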
Target sequence (P55789 whole entry, looked up): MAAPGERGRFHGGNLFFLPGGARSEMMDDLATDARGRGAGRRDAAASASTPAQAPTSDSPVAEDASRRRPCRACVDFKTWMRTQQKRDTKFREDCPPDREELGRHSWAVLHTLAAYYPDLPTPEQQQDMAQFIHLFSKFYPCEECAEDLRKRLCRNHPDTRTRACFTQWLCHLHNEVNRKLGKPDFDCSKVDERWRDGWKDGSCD
The depositor's hits bear a star. Only some compounds are listed: those with a hit (about 6.8% of all), similar ones and a draw of the others.

What do the screens show for `Cn1ccnc1P(=S)(c1nccn1C)N1CCOCC1`?
HSF1 inh: -2; AI-2 QS mod: 24; PHOSPHO1 block: 76*; HSF1 activator: 0; HCV core dimer: -8; ALR H2O2 inh: -17

Results for CN(C)[C@@H]1C(=O)C(C(N)=O)=C(O)[C@@]2(O)C(=O)C3=C(O)c4c(O)ccc(Cl)c4[C@@](C)(O)[C@H]3C[C@@H]12 ?
HSF1 inh: -4; AI-2 QS mod: -111*; PHOSPHO1 block: -8; HSF1 activator: 9; HCV core dimer: 0; ALR H2O2 inh: -27

How did O=C(CSc1ccccc1)N1CCC2(CC1)OCCO2 do in these assays?
HSF1 inh: 5; AI-2 QS mod: 6; PHOSPHO1 block: 0; HSF1 activator: 9; HCV core dimer: -1; ALR H2O2 inh: -10

How did CCN(CC)c1ccc(N=Cc2c(O)n(-c3ccccc3C)c(=O)[nH]c2=O)cc1 do in these assays?
HSF1 inh: -8; AI-2 QS mod: 30; PHOSPHO1 block: 34; HSF1 activator: -7; HCV core dimer: 10; ALR H2O2 inh: 98*

How did Nc1cc2nc3ccccc3nc2cc1N do in these assays?
HSF1 inh: 2; AI-2 QS mod: 41; PHOSPHO1 block: 60*; HSF1 activator: 0; HCV core dimer: 32; ALR H2O2 inh: -1

Results for Cc1ccsc1-c1nc(CSCC(=O)N2CCC3(CC2)OCCO3)c(C)o1 ?
HSF1 inh: 5; AI-2 QS mod: 9; PHOSPHO1 block: 6; HSF1 activator: 32; HCV core dimer: 3; ALR H2O2 inh: 99*

How did COc1cccc(-n2c(/C=C/c3ccc(O)c(O)c3)nc3ccccc3c2=O)c1 do in these assays?
HSF1 inh: 7; AI-2 QS mod: 11; PHOSPHO1 block: 20; HSF1 activator: 42; HCV core dimer: 11; ALR H2O2 inh: 91*

How did COC1=C(OC)[C@]23CCc4ccc(OC)c(OC)c4[C@]2(CCN3C)CC1=O do in these assays?
ALR H2O2 inh: -4

How did Cc1noc(C)c1CC(=O)N1CCCC(N2CCN(c3ccccc3F)CC2)C1 (stereo not drawn) do in these assays?
HSF1 inh: -1; AI-2 QS mod: 15; PHOSPHO1 block: 25; HSF1 activator: -16; HCV core dimer: 0; ALR H2O2 inh: -1

Results for C/C(=N\NC(=S)Nc1ccccc1)c1c(O)n(C)c(=O)n(C)c1=O ?
HSF1 inh: 12; AI-2 QS mod: 12; PHOSPHO1 block: 33; HSF1 activator: 31; HCV core dimer: 7; ALR H2O2 inh: 92*

How did CC(C)N1C(=O)/C(=C/C=C/c2ccco2)C(=O)N(Cc2ccco2)C1=O do in these assays?
HSF1 inh: 40; AI-2 QS mod: 8; PHOSPHO1 block: 26; HSF1 activator: 49; HCV core dimer: 63*; ALR H2O2 inh: 98*

What do the screens show for `O=C1NC(=O)C(CCc2ccncc2)(CCc2ccncc2)C(=O)N1Cc1ccccc1`?
HSF1 inh: -71*; AI-2 QS mod: -1; PHOSPHO1 block: 50; HSF1 activator: -78; HCV core dimer: -2; ALR H2O2 inh: -13

How did C[C@]12CCC3C(CC[C@@H]4C[C@H](O)CC[C@]34C)C1CCC2=O (stereo partly drawn) do in these assays?
ALR H2O2 inh: 0

What do the screens show for `COC(=O)C1=C(c2c(C)noc2C)C[C@@H]2CC[C@H]1N2C(=O)NCc1ccco1`?
ALR H2O2 inh: 5

Results for O=C(O)c1ccc(-n2c(O)c(/C=C3\C=Nc4ccccc43)c(=O)[nH]c2=O)cc1 ?
HSF1 inh: -10; AI-2 QS mod: 26; PHOSPHO1 block: 14; HSF1 activator: -11; HCV core dimer: -7; ALR H2O2 inh: 98*

How did CN1CCCN(c2ccc([N+](=O)[O-])nc2)CC1 do in these assays?
HSF1 inh: -6; AI-2 QS mod: 23; PHOSPHO1 block: 14; HSF1 activator: -13; HCV core dimer: 8; ALR H2O2 inh: -4

How did COC(=O)C1=C(c2ccc(Cl)c(C(F)(F)F)c2)C[C@@H]2CC[C@H]1N2C(=O)NCCOc1ccccc1Cl do in these assays?
ALR H2O2 inh: -4

What do the screens show for `CN1C(=O)C(=Cc2ccccc2OS(=O)(=O)c2ccccc2)C(=O)N(C)C1=O`?
HSF1 inh: -7; AI-2 QS mod: 22; PHOSPHO1 block: 33; HSF1 activator: -3; HCV core dimer: 0; ALR H2O2 inh: 13

How did Cc1nn(Cc2ccccc2)c(C)c1C=C1C(=O)NC(=O)NC1=O do in these assays?
HSF1 inh: -1; AI-2 QS mod: -2; PHOSPHO1 block: 3; HSF1 activator: -9; HCV core dimer: -12; ALR H2O2 inh: 95*

How did CN1[C@H]2CC[C@@H]1C(C(=O)N1CCOCC1)=C(O)C2 do in these assays?
ALR H2O2 inh: -4

How did COC1=CC2C3Cc4ccc(OC)c(O)c4C2(CCN3C)CC1=O (stereo not drawn) do in these assays?
ALR H2O2 inh: 2

What do the screens show for `O=C(Cc1ccccc1F)N1CCN(CC(=O)N2CCCC2)CC1`?
ALR H2O2 inh: -16

What do the screens show for `C=CCOc1ccc(CC2C(=O)N(C)C(=O)N(C)C2=O)cc1`?
HSF1 inh: -4; AI-2 QS mod: 14; PHOSPHO1 block: -8; HSF1 activator: 17; HCV core dimer: 85*; ALR H2O2 inh: 19

Results for CCOc1ccccc1N1C(=O)NC(=O)C(CCc2ccncc2)(CCc2ccncc2)C1=O ?
HSF1 inh: -5; AI-2 QS mod: 0; PHOSPHO1 block: -19; HSF1 activator: -6; HCV core dimer: 16; ALR H2O2 inh: -6

Results for Cc1cc(O)c2c(C)c(CC(=O)N3C[C@H]4C[C@@H](C3)c3cccc(=O)n3C4)c(=O)oc2c1 ?
HSF1 inh: 0; AI-2 QS mod: 28; PHOSPHO1 block: 29; HSF1 activator: 8; HCV core dimer: 1; ALR H2O2 inh: 85*

How did N/C(=N\N=C\c1ccc(O)cc1O)N[N+](=O)[O-] do in these assays?
HSF1 inh: -13; AI-2 QS mod: 7; PHOSPHO1 block: 2; HSF1 activator: 11; HCV core dimer: -15; ALR H2O2 inh: 20

What do the screens show for `CCn1c(O)c(/C=N/NC(=O)c2ccccc2)c(=O)[nH]c1=S`?
HSF1 inh: 5; AI-2 QS mod: 27; PHOSPHO1 block: 24; HSF1 activator: 5; HCV core dimer: 3; ALR H2O2 inh: 7

How did Cc1ccccc1-c1nc(CS(=O)CC(=O)N2CCC3(CC2)OCCO3)c(C)o1 (stereo not drawn) do in these assays?
HSF1 inh: -6; AI-2 QS mod: 6; PHOSPHO1 block: 30; HSF1 activator: 2; HCV core dimer: 2; ALR H2O2 inh: 100*

How did O=C(Cn1ncc2ccsc2c1=O)N1CCC2(CC1)OCCO2 do in these assays?
HSF1 inh: -7; AI-2 QS mod: 28; PHOSPHO1 block: 29; HSF1 activator: -1; HCV core dimer: 2; ALR H2O2 inh: -6

How did CC(=O)OC(C)(C)/C=C/C(=O)C(C)(O)C1[C@H](O)C[C@@]2(C)C3CC=C4C(CC[C@@H](O)C4(C)C)[C@]3(CO)C(=O)C[C@]12C (stereo partly drawn) do in these assays?
HSF1 inh: -52*; AI-2 QS mod: 27; PHOSPHO1 block: 24; HSF1 activator: -61; HCV core dimer: 2; ALR H2O2 inh: 2
